Data reported in ChEMBL document CHEMBL4376878, “Potent Thiophene Antagonists of Human Complement C3a Receptor with Anti-Inflammatory Activity” (J Med Chem, 2020).
Calls of active or inactive are those of the source. No cut-off for these calls is given here.

Tests used:
[1] = target: T1, C5a anaphylatoxin chemotactic receptor 1 (Homo sapiens) (UniProt P21730); test: Antagonist activity at C5a receptor in human MDM cells assessed as inhibition of C5a-induced intracellular calcium release preincubated for 30 mins followed by C5a addition and measured at 1 sec interval for => 200 secs by Fluo-3 AM dye-based FLIPR assay; assay type: functional, cell-based
T1 sequence (whole entry): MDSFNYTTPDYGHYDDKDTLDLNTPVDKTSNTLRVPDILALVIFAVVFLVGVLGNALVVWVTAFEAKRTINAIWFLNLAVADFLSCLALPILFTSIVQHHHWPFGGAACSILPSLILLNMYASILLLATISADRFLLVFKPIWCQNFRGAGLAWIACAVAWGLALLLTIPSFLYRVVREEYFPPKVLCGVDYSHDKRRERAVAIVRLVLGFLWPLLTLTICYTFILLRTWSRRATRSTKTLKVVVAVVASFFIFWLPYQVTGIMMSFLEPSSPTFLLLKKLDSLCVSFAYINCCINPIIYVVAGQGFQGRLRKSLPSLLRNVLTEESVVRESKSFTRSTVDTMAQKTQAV
Outline: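 HMDMs from CD14+ monocytes after 7 days in M-CSF; 5 × 10⁴ cells/well seeded overnight. Cells loaded 1 h at 37 °C with 4 μM Fluo-3 AM, then washed into HBSS with 2.5 mM probenecid and 20 mM HEPES, pH 7.4. Antagonist preincubated 30 min at 37 °C before C5a. Fluorescence (ex 495/em 520 nm) read every 1 s for ≥200 s.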

[2] = target: T2, C3a anaphylatoxin chemotactic receptor (Homo sapiens, UniProt Q16581); test: Antagonist activity at C3a receptor in human MDM cells assessed as inhibition of C3a-induced intracellular calcium release preincubated for 30 mins followed by C3a addition and measured at 1 sec interval for => 200 secs by Fluo-3 AM dye-based FLIPR assay; assay type: functional, cell-based; conditions: read-out: IC50
T2 sequence (Q16581 whole entry): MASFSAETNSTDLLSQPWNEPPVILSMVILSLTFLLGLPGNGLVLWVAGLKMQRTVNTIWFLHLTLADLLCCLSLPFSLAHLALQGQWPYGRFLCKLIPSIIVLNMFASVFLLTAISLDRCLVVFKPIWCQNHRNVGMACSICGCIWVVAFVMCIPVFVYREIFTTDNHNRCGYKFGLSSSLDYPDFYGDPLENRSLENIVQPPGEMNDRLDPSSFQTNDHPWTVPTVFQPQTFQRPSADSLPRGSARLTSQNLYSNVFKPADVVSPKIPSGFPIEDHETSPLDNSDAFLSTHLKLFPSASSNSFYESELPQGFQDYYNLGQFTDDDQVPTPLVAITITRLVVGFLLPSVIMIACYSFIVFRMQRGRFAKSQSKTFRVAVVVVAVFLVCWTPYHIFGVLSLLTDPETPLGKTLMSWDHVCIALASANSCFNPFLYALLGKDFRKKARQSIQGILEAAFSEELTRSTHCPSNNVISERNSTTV
Outline: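 Macrophages were derived from CD14⁺ monocytes (M-CSF, 7 days) and dye-loaded with 4 μM Fluo-3 AM for 1 h at 37 °C in HBSS/probenecid/HEPES, pH 7.4. Antagonist was preincubated for 30 min at 37 °C before addition of synthetic full-length human C3a (100 nM). FLIPR fluorescence was read at ex 495/em 520 nm. Percent response was plotted against log concentration; n ≥ 3.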

[3] = target: T2, C3a anaphylatoxin chemotactic receptor; test: Agonist activity at C3a receptor in human MDM cells assessed as induction of intracellular calcium release measured at 1 sec interval for => 200 secs by Fluo-3 AM dye-based FLIPR assay; assay type: cell-based
Outline: (§1)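 HMDMs were differentiated from CD14⁺ monocytes with M-CSF (100 ng/mL) for 7 days and seeded overnight at 5 × 10⁴ cells/well. Cells were loaded with 4 μM Fluo-3 AM for 1 h at 37 °C, then placed in HBSS with 2.5 mM probenecid and 20 mM HEPES, pH 7.4. Agonist was added on FLIPR and read at ex 495/em 520 nm. EC50 is relative to the maximum from 1 μM C3a; n ≥ 3.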

[4] = target: T2, C3a anaphylatoxin chemotactic receptor; test: Partial agonist activity at C3a receptor in human MDM cells assessed as induction of intracellular calcium release at higher concentration measured at 1 sec interval for => 200 secs by Fluo-3 AM dye-based FLIPR assay relative to control; assay type: cell-based; outline: as §1
[5] = Elimination half-life in Wistar rat at 0.5 mg/kg, iv by LC-MS/MS analysis; assay type: ADME, organism-based; conditions: in vivo, read-out: beta t1/2
Outline: (§2)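 Male Wistar rats with jugular vein catheter, fasted overnight; dosed p.o. by gavage in olive oil or i.v. via catheter in 50% DMSO. Blood drawn from conscious unrestrained rats 5 min before dosing, then 5, 15, 30 min and 1–8 h after. Volume replaced with heparinized saline. Rats fed after 4 h sample. n = 3 per route.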

[6] = Volume of distribution in Wistar rat at 0.5 mg/kg, iv by LC-MS/MS analysis; assay type: ADME, organism-based; conditions: in vivo; outline: as §2
[7] = Clearance in Wistar rat at 0.5 mg/kg, iv by LC-MS/MS analysis; assay type: ADME, organism-based; conditions: in vivo; outline: as §2
[8] = Cmax in Wistar rat at 10 mg/kg, po by LC-MS/MS analysis; assay type: ADME, organism-based; design: dose 10 mg/kg, route oral; conditions: in vivo; outline: as §2
[9] = AUC (0 to 8 hrs) in Wistar rat at 0.5 mg/kg, iv by LC-MS/MS analysis; assay type: ADME, organism-based; design: time < 8 hr, dose 0.5 mg/kg, route intravenous; conditions: in vivo; outline: as §2
[10] = Stability of the compound in rat plasma at 1 mM measured after 4 hrs by LC-MS analysis; assay type: ADME, cell-free
Outline: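 Compound added to rat plasma from 1 mM DMSO stock (stock concentration) and incubated at 37 °C. Samples taken at 0, 5, 15, 30, 60, 120 and 240 min, quenched in MeCN/H₂O 9:1, centrifuged and analyzed by LC-MS. Plasma activity checked with SLIGRL-NH₂.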

[11] = Stability of the compound in rat liver microsomes at 1 uM preincubated for 5 mins followed by NADPH addition and measured after 1 hr by LC-MS/MS analysis; assay type: ADME, Microsome
Outline: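 Compound at 1 μM in 100 mM phosphate buffer, pH 7.4 (0.1% DMSO), was incubated with rat liver microsomes […] at 37 °C before further NADPH was added. Aliquots taken at 0, 5, 15, 30 and 60 min were quenched in MeCN/H₂O (9:1), centrifuged and analysed by LC-MS/MS. Microsomal activity was confirmed in parallel with SLIGRL-NH₂; n = 3.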

[12] = test system: Rattus norvegicus; test: Antiinflammatory activity in Wistar rat model of BR103-induced paw edema assessed as reduction in hind paw swelling at 10 mg/kg, po administered via gavage pretreated for 2 hrs followed by BR103 challenge and measured after 30 mins by digital caliper method relative to control; assay type: functional; design: scale not given: the % may be the effect or the level left
Outline: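 Male Wistar rats were given antagonist at 10 mg/kg by oral gavage in olive oil 2 h before intraplantar BR103 (350 μg in 100 μL of 5% DMSO). Sham paws received vehicle; sham and control rats received olive oil only. Paw thickness and width were measured with digital calipers at 0, 0.5, 1 and 2 h after agonist; n = 3 per group.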

[13] = AUC (0 to 8 hrs) in Wistar rat at 10 mg/kg, po by LC-MS/MS analysis; assay type: ADME, organism-based; design: dose 10 mg/kg, time < 8 hr, route oral; conditions: in vivo; outline: as §2
[14] = Tmax in Wistar rat at 10 mg/kg, po by LC-MS/MS analysis; assay type: ADME, organism-based; conditions: in vivo; outline: as §2
[15] = target: T3, C3a anaphylatoxin chemotactic receptor (Homo sapiens) (UniProt Q16581); test: Displacement of Eu-DTPA-C3a from Galpha16-coupled C3a receptor (unknown origin) expressed in HEK293 cells measured after 60 mins by time-resolved fluorescence assay; assay type: cell-based
T3 sequence (whole entry): T2 sequence (Q16581 whole entry)

SMILES	IC50 [2] [µM]	EC50 ([3]; read-out: EC50) [µM]	EC50 ([3]; read-out: pEC50 (converted)) [µM]	also measured
CC(=O)N[C@@H](Cc1ccccc1)C(=O)N[C@H]1CCCNC(=O)[C@H](CCCN=C(N)N)NC(=O)[C@H](Cc2c[nH]c3ccccc23)NC(=O)[C@@H](CC2CCCCC2)NC(=O)[C@@H]2CCCN2C1=O	–	–	–	inhibition [1]: Active
N=C(N)NCCC[C@H](NC(=O)c1ccc(C(c2ccc(F)cc2)c2ccc(F)cc2)s1)C(=O)O	0.1	> 10	> 10	–
N=C(N)NCCC[C@H](NC(=O)c1ccc(C2CCCCCCCCCCC2)s1)C(=O)O	> 100	> 100	> 100	–
N=C(N)NCCC[C@H](NC(=O)c1ccc(C(c2ccccc2)c2ccccn2)s1)C(=O)O (mixture of isomers)	0.04	> 100	> 100	Activity [4]: 30 to 80%
N=C(N)NCCC[C@H](NC(=O)c1sc(C(c2ccccc2)c2ccccc2)cc1Br)C(=O)O	0.51	–	100	Activity [4]: 30 to 80%
N=C(N)NCCC[C@H](NC(=O)c1sc(C(c2ccccc2)c2ccccc2)c2c1CCCC2)C(=O)O	2.4	> 100	> 100	–
N=C(N)NCCC[C@H](NC(=O)c1ccc(C(c2ccc(Cl)cc2)c2ccc(Cl)cc2)s1)C(=O)O	0.03	> 100	> 100	half-life [5]: 1.02 h; Vd [6]: 0.3 L; clearance [7]: 4.6 mL/min/kg; Cmax [8]: 143 ng/mL; AUC(0-t) at 8 h [9]: 1800 ng·h/mL; Stability [10]: Stable; Stability [11]: Stable; Activity [12]: 45%; AUC(0-t) at 8 h [13]: 814 ng·h/mL; Tmax [14]: 4 h
Cc1cc(C(c2ccc(O)cc2)c2ccc(O)cc2)sc1C(=O)N[C@@H](CCCNC(=N)N)C(=O)O	0.79	> 100	> 100	Stability [11]: Stable
Cc1cc(C(c2ccc(F)cc2)c2ccc(F)cc2)sc1C(=O)N[C@@H](CCCNC(=N)N)C(=O)O	0.035	> 100	> 100	Activity [4]: 30 to 80%
N=C(N)NCCC[C@H](NC(=O)c1ccc(C(c2ccccc2)c2ccc3ccccc3c2)s1)C(=O)O (mixture of isomers)	0.09	> 100	> 100	–
Cc1cc(C(=O)N[C@@H](CCCNC(=N)N)C(=O)O)sc1C(c1ccccc1)c1ccccc1	0.14	> 100	> 100	–
N=C(N)NCCC[C@H](NC(=O)c1ccc(C(Cc2ccccc2)Cc2ccccc2)s1)C(=O)O	0.1	> 100	> 100	–
N=C(N)NCCC[C@H](NC(=O)c1cc(-c2ccccc2)c(C(c2ccccc2)c2ccccc2)s1)C(=O)O	0.14	> 100	> 100	–
COc1ccc(C(c2ccc(OC)cc2)c2cc(C)c(C(=O)N[C@@H](CCCNC(=N)N)C(=O)O)s2)cc1	2	> 100	> 100	–
CC(C)=C(c1ccccc1)c1ccc(C(=O)N[C@@H](CCCNC(=N)N)C(=O)O)s1	4.4	> 100	> 100	–
N=C(N)NCCC[C@H](NC(=O)c1ccc(C(c2cccc(Cl)c2)c2cccc(Cl)c2)s1)C(=O)O	0.006	0.05	–	Activity [4]: <= 60%
N=C(N)NCCC[C@H](NC(=O)c1ccc(Cc2ccccc2)s1)C(=O)O	> 10	> 100	> 100	–
CC(c1ccccc1)c1ccc(C(=O)N[C@@H](CCCNC(=N)N)C(=O)O)s1 (mixture of isomers)	> 10	> 100	> 100	–
COc1ccc(C(c2ccc(OC)cc2)c2ccc(C(=O)N[C@@H](CCCNC(=N)N)C(=O)O)s2)cc1	6.1	> 100	> 100	–
N=C(N)NCCC[C@H](NC(=O)c1ccc(C(c2ccccc2)C2CCCCC2)s1)C(=O)O (mixture of isomers)	0.004	0.07	–	Activity [4]: <= 30%
Cc1cc(C(c2cccc(Cl)c2)c2cccc(Cl)c2)sc1C(=O)N[C@@H](CCCNC(=N)N)C(=O)O	0.003	0.046	–	Activity [4]: <= 80%
Cc1[nH]c(C(c2ccccc2)c2ccccc2)nc1C(=O)N[C@@H](CCCNC(=N)N)C(=O)O	–	–	–	inhibition [15]: Dose-dependent effect
CCC(Cc1ccccc1)c1ccc(C(=O)N[C@@H](CCCNC(=N)N)C(=O)O)s1 (mixture of isomers)	0.2	> 100	> 100	–
N=C(N)NCCC[C@H](NC(=O)c1cnc(C(c2ccccc2)c2ccccc2)s1)C(=O)O	0.6	> 100	> 100	–
N=C(N)NCCC[C@H](NC(=O)c1sc(C(c2ccccc2)c2ccccc2)cc1-c1ccccc1)C(=O)O	> 100	> 100	> 100	–
CCC(c1ccccc1)c1ccc(C(=O)N[C@@H](CCCNC(=N)N)C(=O)O)s1 (mixture of isomers)	2.3	> 100	> 100	–
